System: HEK-293T
Experiment: Multiplex assay against HEK293T
Assay type: toxicity, cell-based
Details: human
Method in brief: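 At seeding, live cells were stained with Hoechst33342, BioTracker Green Microtubule Cytoskeleton Dye, MitoTracker Red and Annexin V Alexa Fluor 680. After compound addition they were imaged on a CQ1 microscope at 37°C and 5% CO2, and CellPathfinder machine-learning gating sorted them into Hoechst high-intensity objects or normal cells, with normal cells further split into healthy, pyknosed or fragmented nuclei and pyknosed cells into mitotic or apoptotic. Tubulin, mitochondrial-mass and membrane-permeability phenotypes are given as per cents of cells with healthy nuclei.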

[1] = 12 h, 1 µM, compound concentration 1 uM, replicate 1
[2] = 12 h, 1 µM, compound concentration 1 uM, replicate 2
[3] = 12 h, 10 µM, compound concentration 10 uM, replicate 1
[4] = 12 h, 10 µM, compound concentration 10 uM, replicate 2
[5] = 24 h, 1 µM, compound concentration 1 uM, replicate 1
[6] = 24 h, 1 µM, compound concentration 1 uM, replicate 2
[7] = 24 h, 10 µM, compound concentration 10 uM, replicate 1
[8] = 24 h, 10 µM, compound concentration 10 uM, replicate 2
[9] = 48 h, 1 µM, compound concentration 1 uM, replicate 1
[10] = 48 h, 1 µM, compound concentration 1 uM, replicate 2
[11] = 48 h, 10 µM, compound concentration 10 uM, replicate 1
[12] = 48 h, 10 µM, compound concentration 10 uM, replicate 2

CCc1nn2c(C)cc(C)nc2c1Cc1ccc(-c2nnc(C3CCNCC3)o2)cc1
Population Apoptotic (%) [1]: 35% | Population Fragmented Nuclei (%) [1]: 9% | Population Healthy Nuclei (%) [1]: 80% | Population Hoechst High Intensity Objects (%) [1]: 7% | Population Membrane Permeable-Phenotype (%) [1]: 0% | Population Mitochondria Different-Phenotype (%) [1]: 54% | Population Mitotic Cells (%) [1]: 64% | Population Normal (%) [1]: 92% | Population Pyknosed Nuclei (%) [1]: 10% | Population Tubulin-Different-Phenotype (%) [1]: 37% | Total Cell Count [1]: 401 | Population Apoptotic (%) [2]: 51% | Population Fragmented Nuclei (%) [2]: 7% | Population Healthy Nuclei (%) [2]: 78% | Population Hoechst High Intensity Objects (%) [2]: 5% | Population Mitochondria Different-Phenotype (%) [2]: 62% | Population Mitotic Cells (%) [2]: 48% | Population Normal (%) [2]: 94% | Population Pyknosed Nuclei (%) [2]: 13% | Population Tubulin-Different-Phenotype (%) [2]: 19% | Total Cell Count [2]: 395 | Population Apoptotic (%) [3]: 63% | Population Fragmented Nuclei (%) [3]: 6% | Population Healthy Nuclei (%) [3]: 68% | Population Hoechst High Intensity Objects (%) [3]: 11% | Population Membrane Permeable-Phenotype (%) [3]: 0% | Population Mitochondria Different-Phenotype (%) [3]: 85% | Population Mitotic Cells (%) [3]: 36% | Population Normal (%) [3]: 88% | Population Pyknosed Nuclei (%) [3]: 25% | Population Tubulin-Different-Phenotype (%) [3]: 65% | Total Cell Count [3]: 319 | Population Apoptotic (%) [4]: 56% | Population Fragmented Nuclei (%) [4]: 4% | Population Healthy Nuclei (%) [4]: 78% | Population Hoechst High Intensity Objects (%) [4]: 12% | Population Mitochondria Different-Phenotype (%) [4]: 86% | Population Mitotic Cells (%) [4]: 43% | Population Normal (%) [4]: 87% | Population Pyknosed Nuclei (%) [4]: 17% | Population Tubulin-Different-Phenotype (%) [4]: 48% | Total Cell Count [4]: 293 | Population Apoptotic (%) [5]: 44% | Population Fragmented Nuclei (%) [5]: 10% | Population Healthy Nuclei (%) [5]: 76% | Population Hoechst High Intensity Objects (%) [5]: 4% | Population Membrane Permeable-Phenotype (%) [5]: 0% | Population Mitochondria Different-Phenotype (%) [5]: 36% | Population Mitotic Cells (%) [5]: 55% | Population Normal (%) [5]: 95% | Population Pyknosed Nuclei (%) [5]: 13% | Population Tubulin-Different-Phenotype (%) [5]: 23% | Total Cell Count [5]: 529 | Population Apoptotic (%) [6]: 34% | Population Fragmented Nuclei (%) [6]: 7% | Population Healthy Nuclei (%) [6]: 78% | Population Hoechst High Intensity Objects (%) [6]: 5% | Population Mitochondria Different-Phenotype (%) [6]: 50% | Population Mitotic Cells (%) [6]: 65% | Population Normal (%) [6]: 94% | Population Tubulin-Different-Phenotype (%) [6]: 19% | Total Cell Count [6]: 542 | Population Apoptotic (%) [7]: 69% | Population Fragmented Nuclei (%) [7]: 11% | Population Healthy Nuclei (%) [7]: 72% | Population Hoechst High Intensity Objects (%) [7]: 5% | Population Membrane Permeable-Phenotype (%) [7]: 0% | Population Mitochondria Different-Phenotype (%) [7]: 73% | Population Mitotic Cells (%) [7]: 30% | Population Normal (%) [7]: 94% | Population Pyknosed Nuclei (%) [7]: 15% | Population Tubulin-Different-Phenotype (%) [7]: 50% | Total Cell Count [7]: 448 | Population Apoptotic (%) [8]: 41% | Population Fragmented Nuclei (%) [8]: 10% | Population Healthy Nuclei (%) [8]: 77% | Population Hoechst High Intensity Objects (%) [8]: 7% | Population Mitochondria Different-Phenotype (%) [8]: 78% | Population Mitotic Cells (%) [8]: 58% | Population Normal (%) [8]: 92% | Population Pyknosed Nuclei (%) [8]: 11% | Population Tubulin-Different-Phenotype (%) [8]: 45% | Total Cell Count [8]: 389 | Population Apoptotic (%) [9]: 28% | Population Fragmented Nuclei (%) [9]: 12% | Population Healthy Nuclei (%) [9]: 79% | Population Hoechst High Intensity Objects (%) [9]: 2% | Population Membrane Permeable-Phenotype (%) [9]: 0% | Population Mitochondria Different-Phenotype (%) [9]: 25% | Population Mitotic Cells (%) [9]: 71% | Population Normal (%) [9]: 97% | Population Pyknosed Nuclei (%) [9]: 8% | Population Tubulin-Different-Phenotype (%) [9]: 15% | Total Cell Count [9]: 842 | Population Apoptotic (%) [10]: 32% | Population Fragmented Nuclei (%) [10]: 11% | Population Healthy Nuclei (%) [10]: 83% | Population Hoechst High Intensity Objects (%) [10]: 5% | Population Mitochondria Different-Phenotype (%) [10]: 24% | Population Mitotic Cells (%) [10]: 67% | Population Normal (%) [10]: 94% | Population Pyknosed Nuclei (%) [10]: 5% | Population Tubulin-Different-Phenotype (%) [10]: 10% | Total Cell Count [10]: 829 | Population Apoptotic (%) [11]: 54% | Population Fragmented Nuclei (%) [11]: 14% | Population Healthy Nuclei (%) [11]: 72% | Population Hoechst High Intensity Objects (%) [11]: 4% | Population Membrane Permeable-Phenotype (%) [11]: 0% | Population Mitochondria Different-Phenotype (%) [11]: 59% | Population Mitotic Cells (%) [11]: 45% | Population Normal (%) [11]: 95% | Population Pyknosed Nuclei (%) [11]: 13% | Population Tubulin-Different-Phenotype (%) [11]: 32% | Total Cell Count [11]: 517 | Population Apoptotic (%) [12]: 50% | Population Fragmented Nuclei (%) [12]: 12% | Population Healthy Nuclei (%) [12]: 80% | Population Hoechst High Intensity Objects (%) [12]: 3% | Population Mitochondria Different-Phenotype (%) [12]: 56% | Population Mitotic Cells (%) [12]: 50% | Population Normal (%) [12]: 96% | Population Pyknosed Nuclei (%) [12]: 6% | Population Tubulin-Different-Phenotype (%) [12]: 26% | Total Cell Count [12]: 607

N[C@](CC1c2ccccc2Oc2ccccc21)(C(=O)O)[C@H]1C[C@@H]1C(=O)O
Population Apoptotic (%) [1]: 38% | Population Fragmented Nuclei (%) [1]: 6% | Population Healthy Nuclei (%) [1]: 83% | Population Hoechst High Intensity Objects (%) [1]: 7% | Population Membrane Permeable-Phenotype (%) [1]: 0% | Population Mitochondria Different-Phenotype (%) [1]: 43% | Population Mitotic Cells (%) [1]: 61% | Population Normal (%) [1]: 92% | Population Pyknosed Nuclei (%) [1]: 10% | Population Tubulin-Different-Phenotype (%) [1]: 27% | Total Cell Count [1]: 447 | Population Apoptotic (%) [2]: 54% | Population Fragmented Nuclei (%) [2]: 7% | Population Healthy Nuclei (%) [2]: 79% | Population Hoechst High Intensity Objects (%) [2]: 5% | Population Mitochondria Different-Phenotype (%) [2]: 58% | Population Mitotic Cells (%) [2]: 45% | Population Normal (%) [2]: 94% | Population Pyknosed Nuclei (%) [2]: 12% | Population Tubulin-Different-Phenotype (%) [2]: 25% | Total Cell Count [2]: 270 | Population Apoptotic (%) [3]: 32% | Population Fragmented Nuclei (%) [3]: 9% | Population Healthy Nuclei (%) [3]: 78% | Population Hoechst High Intensity Objects (%) [3]: 8% | Population Membrane Permeable-Phenotype (%) [3]: 0% | Population Mitochondria Different-Phenotype (%) [3]: 40% | Population Mitotic Cells (%) [3]: 67% | Population Normal (%) [3]: 91% | Population Pyknosed Nuclei (%) [3]: 12% | Population Tubulin-Different-Phenotype (%) [3]: 23% | Total Cell Count [3]: 381 | Population Fragmented Nuclei (%) [4]: 4% | Population Healthy Nuclei (%) [4]: 81% | Population Hoechst High Intensity Objects (%) [4]: 7% | Population Mitochondria Different-Phenotype (%) [4]: 66% | Population Normal (%) [4]: 92% | Population Pyknosed Nuclei (%) [4]: 13% | Population Tubulin-Different-Phenotype (%) [4]: 31% | Total Cell Count [4]: 382 | Population Apoptotic (%) [5]: 21% | Population Fragmented Nuclei (%) [5]: 8% | Population Healthy Nuclei (%) [5]: 81% | Population Hoechst High Intensity Objects (%) [5]: 3% | Population Membrane Permeable-Phenotype (%) [5]: 1% | Population Mitochondria Different-Phenotype (%) [5]: 24% | Population Mitotic Cells (%) [5]: 78% | Population Normal (%) [5]: 96% | Population Pyknosed Nuclei (%) [5]: 10% | Population Tubulin-Different-Phenotype (%) [5]: 15% | Total Cell Count [5]: 629 | Population Apoptotic (%) [6]: 38% | Population Fragmented Nuclei (%) [6]: 9% | Population Healthy Nuclei (%) [6]: 84% | Population Hoechst High Intensity Objects (%) [6]: 5% | Population Membrane Permeable-Phenotype (%) [6]: 0% | Population Mitochondria Different-Phenotype (%) [6]: 30% | Population Mitotic Cells (%) [6]: 61% | Population Normal (%) [6]: 94% | Population Pyknosed Nuclei (%) [6]: 6% | Population Tubulin-Different-Phenotype (%) [6]: 16% | Total Cell Count [6]: 368 | Population Apoptotic (%) [7]: 29% | Population Fragmented Nuclei (%) [7]: 10% | Population Healthy Nuclei (%) [7]: 79% | Population Hoechst High Intensity Objects (%) [7]: 5% | Population Membrane Permeable-Phenotype (%) [7]: 0% | Population Mitochondria Different-Phenotype (%) [7]: 30% | Population Mitotic Cells (%) [7]: 70% | Population Normal (%) [7]: 94% | Population Pyknosed Nuclei (%) [7]: 10% | Population Tubulin-Different-Phenotype (%) [7]: 17% | Total Cell Count [7]: 510 | Population Apoptotic (%) [8]: 40% | Population Fragmented Nuclei (%) [8]: 6% | Population Healthy Nuclei (%) [8]: 82% | Population Mitochondria Different-Phenotype (%) [8]: 41% | Population Mitotic Cells (%) [8]: 59% | Population Pyknosed Nuclei (%) [8]: 11% | Population Tubulin-Different-Phenotype (%) [8]: 16% | Total Cell Count [8]: 471 | Population Apoptotic (%) [9]: 12% | Population Fragmented Nuclei (%) [9]: 11% | Population Healthy Nuclei (%) [9]: 80% | Population Hoechst High Intensity Objects (%) [9]: 2% | Population Membrane Permeable-Phenotype (%) [9]: 2% | Population Mitochondria Different-Phenotype (%) [9]: 15% | Population Mitotic Cells (%) [9]: 87% | Population Normal (%) [9]: 97% | Population Pyknosed Nuclei (%) [9]: 7% | Population Tubulin-Different-Phenotype (%) [9]: 13% | Total Cell Count [9]: 1040 | Population Apoptotic (%) [10]: 17% | Population Fragmented Nuclei (%) [10]: 12% | Population Healthy Nuclei (%) [10]: 81% | Population Hoechst High Intensity Objects (%) [10]: 1% | Population Membrane Permeable-Phenotype (%) [10]: 0% | Population Mitochondria Different-Phenotype (%) [10]: 17% | Population Mitotic Cells (%) [10]: 82% | Population Normal (%) [10]: 98% | Population Pyknosed Nuclei (%) [10]: 6% | Population Tubulin-Different-Phenotype (%) [10]: 10% | Total Cell Count [10]: 654 | Population Apoptotic (%) [11]: 28% | Population Fragmented Nuclei (%) [11]: 13% | Population Healthy Nuclei (%) [11]: 78% | Population Hoechst High Intensity Objects (%) [11]: 2% | Population Membrane Permeable-Phenotype (%) [11]: 0% | Population Mitochondria Different-Phenotype (%) [11]: 17% | Population Mitotic Cells (%) [11]: 71% | Population Normal (%) [11]: 97% | Population Pyknosed Nuclei (%) [11]: 8% | Population Tubulin-Different-Phenotype (%) [11]: 8% | Total Cell Count [11]: 789 | Population Apoptotic (%) [12]: 42% | Population Healthy Nuclei (%) [12]: 80% | Population Hoechst High Intensity Objects (%) [12]: 4% | Population Mitochondria Different-Phenotype (%) [12]: 25% | Population Mitotic Cells (%) [12]: 57% | Population Normal (%) [12]: 95% | Population Pyknosed Nuclei (%) [12]: 6% | Population Tubulin-Different-Phenotype (%) [12]: 12% | Total Cell Count [12]: 687

— ChEMBL document CHEMBL5058577, “EUbOPEN Chemogenomics Library 2 (Multiplex)” (2022)
